Experimental data: ChEMBL document CHEMBL5608236, “A Photoactivatable Version of Ivabradine Enables Light-Induced Block of HCN Current In Vivo” (J Med Chem, 2024)
Calls of active or inactive are those of the source. The calls are words filed in the database; no cut-off is given here.

Key:
[1] = tested on: Neuron; assay: Inhibition of HCN in mouse brain neuron assessed as reduction of hyperpolarization-activated current (Ih) at 30 uM at holding potential of -70 to -120 mV with UV light irradiation at 365 nm by whole cell patch clamp electrophysiology; format: tissue-based
How it was run: (§1)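 Dendritic whole-cell recordings on L5 neurons of medial prefrontal cortex in acute slices from male mice (2-3 months), aCSF at 32-34 °C with D-APV, DNQX, CGP and gabazine. Ih evoked by steps to -120 mV (1.8 s) then +5 mV (0.15 s) from -70 mV holding. Compound bath-perfused at 30 or 100 μM with 365 nm illumination of the slice (23.5 mW); steady-state current compared before and at full effect; paired t-test.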

[2] = Fluorescence property of compound in HEPES buffer at pH 7.4 assessed as quantum yield at 1.5 mM under irradiation with 395 nm light by UV-Visible spectra analysis; format: physicochemical; conditions: pH 7.4, 1500 µM
[3] = Solubility of compound in HEPES buffer at pH 7.4 by UV-Visible spectra analysis; format: physicochemical
[4] = Drug accumulation in human HEK-293T cells transfected with RFP-fused human HCN1 assessed as increase in fluorescent signal at 30 uM measured for 25 mins by fluorescent microscopic analysis; format: ADME, cell-based
How it was run: (§2)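 HEK293T cells incubated with 30 μM compound in buffer for 15 min, or perfused for 5 min. Intracellular autofluorescence (excitation 405 nm, emission 518 nm) imaged by fluorescence microscopy, with images taken during 10 min of washout.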

[5] = In vivo inhibition of HCN4 in Zebrafish larvae assessed as reduction in heart rate at 1 mM administered at 48 hpf along with 0.5 mW/mm2 of UV light irradiation exposure at 365 nm measured upto 60 mins (reference value: 84 +/- 1 %); format: functional, Danio rerio
[6] = Drug accumulation in human HEK-293T cells transfected with RFP-fused human HCN1 assessed as increase in fluorescent signal at 30 uM incubated for 15 mins by fluorescent microscopic analysis; format: ADME, cell-based; conditions: 0.25 h; how it was run: as §2
[7] = In vivo inhibition of HCN4 in Zebrafish larvae assessed as reduction in heart rate at 1 mM administered at 48 hpf along with 2 mW/mm2 of blue light irradiation exposure at 436 nm measured upto 60 mins (reference value: 80 +/- 1 %); format: functional, Danio rerio
[8] = Fluorescence property of compound in HEPES buffer at pH 7.4 assessed as quantum yield at 1.5 mM under irradiation with 440 nm light by UV-Visible spectra analysis; format: physicochemical; conditions: pH 7.4, 1500 µM
[9] = tested on: HEK-293T; assay: Cytotoxicity against human HEK-293T cells assessed as reduction in cell viability at 100 uM incubated upto 48 hrs by live/dead TM red staining based fluorescent microscopic analysis; format: toxicity
How it was run: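 HEK293T cells in DMEM high-glucose with 10% FBS and 1% PenStrep, treated at 80-90% confluency with 100 μM compound added to growth medium; untreated and 0.5% DMSO controls, heat-killed (60 °C, 20 min) positive control. After 8, 16, 24 or 48 h, cells detached, stained with LIVE-DEAD NearIF in PBS, imaged at 640 nm excitation; dead cells counted in three random quadrants per triplicate.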

[10] = Fluorescence property of compound in HEPES buffer at pH 7.4 assessed as quantum yield at 1.5 mM under irradiation with 365 nm light by UV-Visible spectra analysis; format: physicochemical; conditions: pH 7.4, 1500 µM
[11] = tested on: Neuron; assay: Inhibition of HCN in mouse brain neuron assessed as reduction of hyperpolarization-activated current (Ih) at 30 to 100 uM at holding potential of -70 to -120 mV with UV light irradiation at 365 nm by whole cell patch clamp electrophysiology; format: tissue-based; conditions: dose 30-100 µM; how it was run: as §1
[12] = target: T1, Potassium/sodium hyperpolarization-activated cyclic nucleotide-gated channel 1 (Homo sapiens) (UniProt O60741); assay: Inhibition of RFP-fused human HCN1 transfected in HEK-293T cells at 30 uM at holding potential of -110 mV pre-exposed with 0.5 mW/mm2 of UV light irradiation at 395 nm by whole cell patch clamp electrophysiology relative to IVA; format: cell-based
T1 sequence (whole entry): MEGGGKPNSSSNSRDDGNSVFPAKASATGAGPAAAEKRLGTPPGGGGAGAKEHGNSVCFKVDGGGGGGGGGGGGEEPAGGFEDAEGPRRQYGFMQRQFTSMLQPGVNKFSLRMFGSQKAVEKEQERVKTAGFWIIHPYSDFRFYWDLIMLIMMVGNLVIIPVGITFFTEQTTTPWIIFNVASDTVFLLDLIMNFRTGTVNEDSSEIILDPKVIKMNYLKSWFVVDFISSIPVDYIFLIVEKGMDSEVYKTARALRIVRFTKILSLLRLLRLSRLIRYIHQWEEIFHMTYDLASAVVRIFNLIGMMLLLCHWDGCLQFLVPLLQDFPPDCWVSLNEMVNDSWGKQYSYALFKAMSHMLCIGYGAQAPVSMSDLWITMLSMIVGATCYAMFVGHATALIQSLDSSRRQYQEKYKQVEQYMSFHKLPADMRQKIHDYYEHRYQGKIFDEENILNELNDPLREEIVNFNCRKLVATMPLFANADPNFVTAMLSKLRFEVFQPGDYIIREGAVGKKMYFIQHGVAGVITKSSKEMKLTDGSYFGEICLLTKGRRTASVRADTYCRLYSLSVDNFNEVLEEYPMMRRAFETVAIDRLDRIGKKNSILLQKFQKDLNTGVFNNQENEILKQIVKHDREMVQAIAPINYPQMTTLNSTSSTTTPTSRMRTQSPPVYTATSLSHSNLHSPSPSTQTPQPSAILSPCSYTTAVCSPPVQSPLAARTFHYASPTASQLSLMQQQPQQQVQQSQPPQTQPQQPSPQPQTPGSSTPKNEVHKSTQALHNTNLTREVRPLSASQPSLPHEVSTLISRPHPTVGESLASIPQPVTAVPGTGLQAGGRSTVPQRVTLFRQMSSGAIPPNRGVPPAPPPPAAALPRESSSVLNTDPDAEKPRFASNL
How it was run: (§3)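 RFP-hHCN1 transiently expressed in HEK293T; whole-cell patch clamp at room temperature, 5 kHz sampling, 1 kHz filter. Steps to -110 mV (1.8 s) and +5 mV (0.5 s) every 5.5 s from -20 mV holding. Compound added to extracellular solution by perfusion, either in the dark, pre-illuminated (395 nm 0.5 mW/mm2, or 440 nm 1 mW/mm2 for 1 min) or illuminated during perfusion. Fractional block = current reduction/control current; mean ± SEM.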

[13] = target: T1, Potassium/sodium hyperpolarization-activated cyclic nucleotide-gated channel 1 (Homo sapiens); assay: Inhibition of RFP-fused human HCN1 transfected in HEK-293T cells at 30 uM at holding potential of -110 mV with 1 mW/mm2 of blue light irradiation exposure at 440 nm by whole cell patch clamp electrophysiology relative to IVA; format: cell-based; how it was run: as §3
[14] = target: T1, Potassium/sodium hyperpolarization-activated cyclic nucleotide-gated channel 1 (Homo sapiens); assay: Inhibition of RFP-fused human HCN1 transfected in HEK-293T cells at 100 uM at holding potential of -110 mV under dark condition by whole cell patch clamp electrophysiology; format: cell-based; how it was run: as §3
[15] = target: T1, Potassium/sodium hyperpolarization-activated cyclic nucleotide-gated channel 1 (Homo sapiens); assay: Inhibition of RFP-fused human HCN1 transfected in HEK-293T cells at 30 uM at holding potential of -110 mV pre-exposed with 0.5 mW/mm2 of UV light irradiation at 395 nm by whole cell patch clamp electrophysiology; format: cell-based; how it was run: as §3
[16] = target: T1, Potassium/sodium hyperpolarization-activated cyclic nucleotide-gated channel 1 (Homo sapiens); assay: Inhibition of RFP-fused human HCN1 transfected in HEK-293T cells at 100 uM at holding potential of -110 mV with 1 mW/mm2 of blue light irradiation exposure at 440 nm by whole cell patch clamp electrophysiology relative to IVA; format: cell-based; how it was run: as §3
[17] = target: T1, Potassium/sodium hyperpolarization-activated cyclic nucleotide-gated channel 1 (Homo sapiens); assay: Inhibition of RFP-fused human HCN1 transfected in HEK-293T cells at 30 uM at holding potential of -110 mV with 0.5 mW/mm2 of UV light irradiation exposure at 395 nm by whole cell patch clamp electrophysiology relative to IVA; format: cell-based; how it was run: as §3
[18] = target: T1, Potassium/sodium hyperpolarization-activated cyclic nucleotide-gated channel 1 (Homo sapiens); assay: Inhibition of RFP-fused human HCN1 transfected in HEK-293T cells at 100 uM at holding potential of -110 mV pre-exposed with 1 mW/mm2 of blue light irradiation at 440 nm by whole cell patch clamp electrophysiology relative to IVA; format: cell-based; how it was run: as §3
[19] = target: T1, Potassium/sodium hyperpolarization-activated cyclic nucleotide-gated channel 1 (Homo sapiens); assay: Inhibition of RFP-fused human HCN1 transfected in HEK-293T cells at 30 uM at holding potential of -110 mV with 0.5 mW/mm2 of UV light irradiation exposure at 395 nm by whole cell patch clamp electrophysiology; format: cell-based; how it was run: as §3
[20] = Stability in human plasma at 40 mM incubated upto 24 hrs by UV-HPLC analysis; format: ADME, cell-free; conditions: 1000 µM, in the assay text read “1 mM” for “40 mM”
How it was run: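 A 40 mM stock was added to human plasma (10 into 390 parts) and incubated at 37 °C for 24 h, in duplicate. At time points, aliquots were quenched in 3 volumes of cold acetonitrile, centrifuged at 4 °C for 10 min, filtered and analysed by HPLC-UV (C18, TFA water/acetonitrile gradient, detection at 280 nm).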

[21] = tested on: Neuron; assay: Inhibition of HCN in mouse brain neuron assessed as reduction of hyperpolarization-activated current (Ih) at 100 uM at holding potential of -70 to -120 mV with UV light irradiation at 365 nm by whole cell patch clamp electrophysiology; format: tissue-based; how it was run: as §1
[22] = target: T1, Potassium/sodium hyperpolarization-activated cyclic nucleotide-gated channel 1 (Homo sapiens); assay: Inhibition of RFP-fused human HCN1 transfected in HEK-293T cells at 100 uM at holding potential of -110 mV under UV light exposure by whole cell patch clamp electrophysiology; format: cell-based; how it was run: as §3

SMILES | Activity [2] | solubility [3] | Activity [8] | Activity [10] | inhibition [14] | inhibition (INH) [5] | inhibition (INH) [7] | Activity [9] | other results
COc1cc2c(cc1OC)CC(=O)N(CCCN(C)C[C@H]1Cc3cc(OC)c(OC)cc31)CC2 |  |  |  |  |  |  |  |  | inhibition [1]: Active
COc1cc2c(cc1OC)CC(=O)N(CCC[N+](C)(Cc1ccc3ccc(O)c(Br)c3n1)C[C@H]1Cc3cc(OC)c(OC)cc31)CC2.CS(=O)(=O)[O-] (stereo not given in full) | 0.041 | 550 µM | 0.051 | 0.091 |  | 51% | 49% | Non-Toxic | Drug uptake [4]: Active; Drug uptake [6]: Active
COc1cc2c(cc1OC)CC(=O)N(CCC[N+](C)(Cc1ccc3ccc(O)c(Br)c3n1)C[C@H]1Cc3cc(OC)c(OC)cc31)CC2.[OH-] (stereo not given in full) | 0.034 | 430 µM | 0.062 | 0.073 |  | 49% | 51% |  | Stability [20]: Stable

Now from value to molecule, other results behind:

Activity [2] | solubility [3] | Activity [8] | Activity [10] | inhibition [14] | SMILES | inhibition (INH) [5] | inhibition (INH) [7] | Activity [9] | other results
 |  |  |  | inactive | COc1cc2c(cc1OC)CC(=O)N(CCC[N+](C)(Cc1ccc3ccc(O)c(Br)c3n1)C[C@H]1Cc3cc(OC)c(OC)cc31)CC2 (stereo not given in full) |  |  |  | inhibition [11]: Active; inhibition [12]: 95%; inhibition [13]: 65%; inhibition [15]: Active; inhibition [16]: 85%; inhibition [17]: 85%; inhibition [18]: 85%; inhibition [19]: Active
 |  |  |  | inactive | OCc1ccc2ccc(O)c(Br)c2n1 |  |  | Non-Toxic | inhibition [21]: inactive; inhibition [22]: inactive
